Experimental data published in ChEMBL document CHEMBL2021876, “New pyridobenzoxazepine derivatives derived from 5-(4-methylpiperazin-1-yl)-8-chloro-pyrido[2,3-b][1,5]benzoxazepine (JL13): chemical synthesis and pharmacological evaluation” (J Med Chem, 2012).
pKi: −log10 of the molar value.

Key:
Caudate-putamen = assay: In vivo displacement of [3H]Nemonapride from dopamine D2 receptor in Sprague-Dawley rat lateral of caudate putamen at 13.75 mg/kg, ip qd for 28 days by autoradiography relative to control; assay type: functional; conditions: route intraperitoneal
Outline: (§1)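 Male Sprague-Dawley rats, N = 8/group, daily ip dosing for 28 days with vehicle controls; cryostat sections (10 μm) preincubated 1 h RT. Incubation 1 h RT in 50 mM Tris-HCl pH 7.4, 120 mM NaCl, 5 mM KCl, 2 mM CaCl2, 1 mM MgCl2 with 1 nM [3H]nemonapride, 0.5 μM DTG, 0.1 μM pindolol. Nonspecific: 10 μM S(−)-sulpiride. Values fmol/mg tissue, % of control.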

[1] = In vivo displacement of [3H]SCH-23390 from dopamine D1 receptor in Sprague-Dawley rat nucleus accumbens at 13.75 mg/kg, ip qd for 28 days by autoradiography relative to control; assay type: functional; conditions: route intraperitoneal
Outline: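 Forebrain sections from male Sprague-Dawley rats (N = 8/group) after 28 days of daily ip injections versus vehicle. Incubation 1 h RT in 50 mM Tris-HCl pH 7.4, 120 mM NaCl, 5 mM KCl, 2 mM CaCl2, 1 mM MgCl2 with 1 nM [3H]SCH-23390 and 100 nM ketanserin. Nonspecific: 1 μM cis-flupenthixol. Saturating conditions; fmol/mg tissue, % of control.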

[2] = In vivo displacement of [3H]Ketanserin from 5HT2A receptor in Sprague-Dawley rat dorsolateral frontal cortex at 13.75 mg/kg, ip qd for 28 days by autoradiography relative to control; assay type: functional; conditions: route intraperitoneal
Outline: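 Rats (male Sprague-Dawley, N = 8/group) given daily ip injections for 28 days versus vehicle. Brain sections preincubated 1 h RT in 50 mM Tris-HCl pH 7.7, then 1 h RT with 3.0 nM [3H]ketanserin plus 1 μM prazosin and 100 nM tetrabenazine. Nonspecific: 1 μM methysergide. Washes 2 × 30 min ice-cold. Readout fmol/mg tissue as % of control, mean ± SEM.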

[3] = In vivo displacement of [3H]Nemonapride from dopamine D4 receptor in Sprague-Dawley rat entorhinal cortex at 13.75 mg/kg, ip qd for 28 days by autoradiography relative to control; assay type: functional; conditions: route intraperitoneal
[4] = target: T1, D(4) dopamine receptor (Homo sapiens) (UniProt P21917); assay: Displacement of [3H]-YM09151-2 from human cloned dopamine D4 receptor expressed in insect Sf9 cells at 10^-6 M after 60 mins by liquid scintillation counting
T1 sequence (whole entry): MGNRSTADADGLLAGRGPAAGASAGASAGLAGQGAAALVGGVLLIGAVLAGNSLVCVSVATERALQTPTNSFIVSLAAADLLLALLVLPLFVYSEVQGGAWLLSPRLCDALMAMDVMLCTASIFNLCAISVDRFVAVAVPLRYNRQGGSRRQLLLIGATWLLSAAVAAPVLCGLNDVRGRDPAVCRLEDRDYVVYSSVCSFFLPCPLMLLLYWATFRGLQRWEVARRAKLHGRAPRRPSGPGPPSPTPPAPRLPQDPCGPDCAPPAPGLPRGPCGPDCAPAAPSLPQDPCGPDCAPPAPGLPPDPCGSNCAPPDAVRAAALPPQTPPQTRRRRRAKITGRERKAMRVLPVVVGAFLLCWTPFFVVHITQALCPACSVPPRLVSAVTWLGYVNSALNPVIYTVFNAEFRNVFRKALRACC

[5] = target: Serotonin 1a (5-HT1a) receptor/Adrenergic receptor alpha-1 (Rattus norvegicus) (UniProt P15823+P23944+P43140+P19327); assay: In vivo displacement of [3H]8-OH-DPAT from 5HT1A receptor in Sprague-Dawley rat medial-prefrontal cortex at 13.75 mg/kg, ip qd for 28 days by autoradiography relative to control; assay type: functional, organism-based; parameters: dose 13.75 mg/kg
Outline: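 Male Sprague-Dawley rats (200−225 g, N = 8/group) dosed ip once daily for 28 days, vehicle controls, decapitated; 10 μm frozen coronal sections. Preincubation 1 h RT in 50 mM Tris-HCl pH 7.6, 0.1% ascorbic acid, 4 mM CaCl2, 10 μM pargyline; then 1 h RT with 2.0 nM [3H]8-OH-DPAT. Nonspecific: 1 μM 5-HT. Saturating conditions; binding in fmol/mg tissue, % of control, mean ± SEM.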

[6] = target: D(2) dopamine receptor (Rattus norvegicus) (UniProt P61169); assay: In vivo displacement of [3H]Nemonapride from dopamine D2 receptor in Sprague-Dawley rat nucleus accumbens at 13.75 mg/kg, ip qd for 28 days by autoradiography relative to control; assay type: functional, organism-based; parameters: dose 13.75 mg/kg; outline: as §1
D(2) dopamine receptor (Rattus norvegicus), sequence (P61169 whole entry): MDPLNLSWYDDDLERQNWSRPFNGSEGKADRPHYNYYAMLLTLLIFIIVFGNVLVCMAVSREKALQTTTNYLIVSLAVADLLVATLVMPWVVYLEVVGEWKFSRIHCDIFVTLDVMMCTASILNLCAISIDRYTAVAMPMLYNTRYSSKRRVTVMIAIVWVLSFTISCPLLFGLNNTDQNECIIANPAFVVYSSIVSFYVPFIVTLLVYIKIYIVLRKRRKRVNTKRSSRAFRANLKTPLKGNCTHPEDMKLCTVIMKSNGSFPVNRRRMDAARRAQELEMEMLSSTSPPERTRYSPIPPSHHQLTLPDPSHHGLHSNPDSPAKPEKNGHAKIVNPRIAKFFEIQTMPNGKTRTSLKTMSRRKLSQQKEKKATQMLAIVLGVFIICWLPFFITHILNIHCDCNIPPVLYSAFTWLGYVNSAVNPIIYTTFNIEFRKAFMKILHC

[7] = target: 5-hydroxytryptamine receptor 2A (Homo sapiens, UniProt P28223); assay: Displacement of [3H]ketanserin from human recombinant 5HT2A receptor expressed in CHO cells after 60 mins by liquid scintillation counting; assay type: cell-based
5-hydroxytryptamine receptor 2A, sequence (P28223 whole entry): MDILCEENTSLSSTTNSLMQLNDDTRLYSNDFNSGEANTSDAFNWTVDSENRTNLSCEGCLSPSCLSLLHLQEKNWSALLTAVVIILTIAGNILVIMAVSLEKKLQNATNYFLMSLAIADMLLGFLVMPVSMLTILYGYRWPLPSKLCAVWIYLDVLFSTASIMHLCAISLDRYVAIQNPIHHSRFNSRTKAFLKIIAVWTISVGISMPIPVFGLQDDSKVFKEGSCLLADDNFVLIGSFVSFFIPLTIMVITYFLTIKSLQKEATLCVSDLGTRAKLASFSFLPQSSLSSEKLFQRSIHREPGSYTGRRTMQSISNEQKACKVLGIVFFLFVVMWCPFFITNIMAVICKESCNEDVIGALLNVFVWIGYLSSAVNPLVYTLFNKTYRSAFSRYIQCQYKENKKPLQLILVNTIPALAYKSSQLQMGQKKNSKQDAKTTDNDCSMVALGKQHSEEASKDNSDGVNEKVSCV

Q: Which inhibition in vivo at 13.75 mg/kg (Caudate-putamen) does the source give for `Clc1ccc2c(c1)N=C(N1CCNCC1)c1cccnc1O2` here?
A: 98%

Q: What about the inhibition in vivo at 13.75 mg/kg [1] of the same compound?
A: 128%

Q: And the inhibition in vivo at 13.75 mg/kg [2]?
A: 53%

Q: And the inhibition in vivo at 13.75 mg/kg [3]?
A: 103%

Q: What about the inhibition [4] of the same compound?
A: 28%

Q: What about the inhibition [5] of the same compound?
A: 137%

Q: What about the inhibition [6] of the same compound?
A: 140%

Q: What about the pKi [7] of the same compound?
A: 6.88
